Measured values from ChEMBL document CHEMBL3259614, “Design, synthesis, and structure-activity relationship studies of novel fused heterocycles-linked triazoles with good activity and water solubility” (J Med Chem, 2014).
Values after ≈ are worked out from the molar mass of the structure shown.

Experiments:
Assay type in all cases: functional
[1] = tested on: Candida albicans; experiment: Antimicrobial activity against Candida albicans SC5314 after 24 hrs by serial dilution method; conditions: SC5314, 24 h
Summary of the method: (§1)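 Broth serial dilution MIC in 96-well plates following NCCLS/CLSI methods. Compounds were dissolved in DMSO and serially diluted in growth medium, with incubation at 35 °C. […] C. parapsilosis 22019 served as the quality-control strain in each assay.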

[2] = tested on: Candida albicans; experiment: Antimicrobial activity against Candida albicans Y0109 after 24 hrs by serial dilution method; conditions: Y0109, 24 h; summary of the method: as §1
[3] = tested on: Candida parapsilosis; experiment: Antimicrobial activity against Candida parapsilosis 22019 after 24 hrs by serial dilution method; conditions: Lodderomyces parapsilosis, 22019, 24 h; summary of the method: as §1
[4] = tested on: Cryptococcus neoformans; experiment: Antimicrobial activity against Cryptococcus neoformans 32609 after 72 hrs by serial dilution method; conditions: Cryptococcus neoformans, 32609, 72 h; summary of the method: as §1
[5] = tested on: Nakaseomyces glabratus; experiment: Antimicrobial activity against Candida glabrata 537 after 24 hrs by serial dilution method; conditions: Nakaseomyces glabratus, 537, 24 h; summary of the method: as §1
[6] = tested on: Aspergillus fumigatus; experiment: Antimicrobial activity against Aspergillus fumigatus 7544 after 48 hrs by serial dilution method; conditions: Aspergillus fumigatus, 7544, 48 h; summary of the method: as §1

Compound | MIC [1] [µg/mL] | MIC [2] [µg/mL] | MIC [3] [µg/mL] | MIC [4] [µg/mL] | MIC [5] [µg/mL] | MIC [6] [µg/mL]
C[C@@H](N1CCn2nc(-c3ccc(Br)cc3)nc2C1)[C@](O)(Cn1cncn1)c1ccc(F)cc1F | 0.25 (≈ 0.471 µM) | 0.125 (≈ 0.236 µM) | 0.5 (≈ 0.943 µM) | 0.25 (≈ 0.471 µM) | 0.5 (≈ 0.943 µM) | 16 (≈ 30.2 µM)
C[C@@H](N1CCn2nc(-c3ccc(F)cc3)nc2C1)[C@](O)(Cn1cncn1)c1ccc(F)cc1F | 0.25 (≈ 0.533 µM) | 0.125 (≈ 0.266 µM) | 0.125 (≈ 0.266 µM) | 0.125 (≈ 0.266 µM) | 0.125 (≈ 0.266 µM) | 32 (≈ 68.2 µM)
C[C@@H](N1CCn2nc(-c3ccc(Cl)cc3)nc2C1)[C@](O)(Cn1cncn1)c1ccc(F)cc1F | 0.25 (≈ 0.514 µM) | 0.125 (≈ 0.257 µM) | 0.5 (≈ 1.03 µM) | 0.125 (≈ 0.257 µM) | 0.5 (≈ 1.03 µM) | 16 (≈ 32.9 µM)
C[C@@H](N1CCn2nc(-c3cccc(Cl)c3)nc2C1)[C@](O)(Cn1cncn1)c1ccc(F)cc1F | 0.25 (≈ 0.514 µM) | 0.125 (≈ 0.257 µM) | 1 (≈ 2.06 µM) | 2 (≈ 4.12 µM) | 1 (≈ 2.06 µM) | 64 (≈ 132 µM)
C[C@@H](N1CCn2nc(-c3cccc(Br)c3)nc2C1)[C@](O)(Cn1cncn1)c1ccc(F)cc1F | 0.25 (≈ 0.471 µM) | 0.125 (≈ 0.236 µM) | 0.5 (≈ 0.943 µM) | 1 (≈ 1.89 µM) | 1 (≈ 1.89 µM) | 16 (≈ 30.2 µM)
C[C@@H](N1CCn2nc(-c3cccc(C(F)(F)F)c3)nc2C1)[C@](O)(Cn1cncn1)c1ccc(F)cc1F | 0.5 (≈ 0.963 µM) | 2 (≈ 3.85 µM) | 0.5 (≈ 0.963 µM) | 2 (≈ 3.85 µM) | 0.25 (≈ 0.481 µM) | 16 (≈ 30.8 µM)
C[C@@H](N1CCn2nc(-c3ccc(C(F)(F)F)cc3)nc2C1)[C@](O)(Cn1cncn1)c1ccc(F)cc1F | 0.25 (≈ 0.481 µM) | 0.5 (≈ 0.963 µM) | 0.5 (≈ 0.963 µM) | 1 (≈ 1.93 µM) | 0.125 (≈ 0.241 µM) | 16 (≈ 30.8 µM)
CC(C)c1cccc(-c2nc3n(n2)CCN([C@H](C)[C@](O)(Cn2cncn2)c2ccc(F)cc2F)C3)c1 | 0.25 (≈ 0.507 µM) | 4 (≈ 8.1 µM) | 4 (≈ 8.1 µM) | 8 (≈ 16.2 µM) | 4 (≈ 8.1 µM) | 16 (≈ 32.4 µM)
CC(C)c1ccc(-c2nc3n(n2)CCN([C@H](C)[C@](O)(Cn2cncn2)c2ccc(F)cc2F)C3)cc1 | 0.5 (≈ 1.01 µM) | 0.5 (≈ 1.01 µM) | 1 (≈ 2.03 µM) | 2 (≈ 4.05 µM) | 1 (≈ 2.03 µM) | 16 (≈ 32.4 µM)

The remaining compounds from weak to strong by MIC [1], led by results:

MIC [1] [µg/mL] | MIC [2] [µg/mL] | MIC [3] [µg/mL] | MIC [4] [µg/mL] | MIC [5] [µg/mL] | MIC [6] [µg/mL] | Compound
0.25 (≈ 0.666 µM) | 0.25 (≈ 0.666 µM) | 0.25 (≈ 0.666 µM) | 0.5 (≈ 1.33 µM) | 0.5 (≈ 1.33 µM) | 16 (≈ 42.6 µM) | C[C@@H](N1CCn2ncnc2C1)[C@](O)(Cn1cncn1)c1ccc(F)cc1F
0.25 (≈ 0.564 µM) | 0.5 (≈ 1.13 µM) | 0.5 (≈ 1.13 µM) | 0.5 (≈ 1.13 µM) | 1 (≈ 2.26 µM) | 32 (≈ 72.2 µM) | C[C@@H](N1CCn2nc(C(F)(F)F)nc2C1)[C@](O)(Cn1cncn1)c1ccc(F)cc1F
0.125 (≈ 0.262 µM) | 0.125 (≈ 0.262 µM) | 0.5 (≈ 1.05 µM) | 0.125 (≈ 0.262 µM) | 0.125 (≈ 0.262 µM) | 64 (≈ 134 µM) | C[C@@H](N1CCn2nc(-c3ccc(C#N)cc3)nc2C1)[C@](O)(Cn1cncn1)c1ccc(F)cc1F
0.125 (≈ 0.256 µM) | 0.125 (≈ 0.256 µM) | 0.25 (≈ 0.513 µM) | 0.5 (≈ 1.03 µM) | 0.5 (≈ 1.03 µM) | > 64 | C[C@@H](N1CCn2nc(-c3ccc(F)cc3F)nc2C1)[C@](O)(Cn1cncn1)c1ccc(F)cc1F
0.125 (≈ 0.266 µM) | 0.125 (≈ 0.266 µM) | 0.5 (≈ 1.07 µM) | 0.5 (≈ 1.07 µM) | 0.25 (≈ 0.533 µM) | 16 (≈ 34.1 µM) | C[C@@H](N1CCn2nc(-c3cccc(F)c3)nc2C1)[C@](O)(Cn1cncn1)c1ccc(F)cc1F
0.125 (≈ 0.262 µM) | 0.125 (≈ 0.262 µM) | 0.125 (≈ 0.262 µM) | 0.5 (≈ 1.05 µM) | 0.5 (≈ 1.05 µM) | 16 (≈ 33.6 µM) | C[C@@H](N1CCn2nc(-c3cccc(C#N)c3)nc2C1)[C@](O)(Cn1cncn1)c1ccc(F)cc1F
0.125 (≈ 0.273 µM) | 0.125 (≈ 0.273 µM) | 0.125 (≈ 0.273 µM) | 0.125 (≈ 0.273 µM) | 0.25 (≈ 0.546 µM) | 8 (≈ 17.5 µM) | C[C@@H](N1CCn2nc(-c3cccs3)nc2C1)[C@](O)(Cn1cncn1)c1ccc(F)cc1F
0.0625 (≈ 0.134 µM) | 0.125 (≈ 0.269 µM) | 0.25 (≈ 0.537 µM) | 0.125 (≈ 0.269 µM) | 0.125 (≈ 0.269 µM) | 32 (≈ 68.7 µM) | Cc1cccc(-c2nc3n(n2)CCN([C@H](C)[C@](O)(Cn2cncn2)c2ccc(F)cc2F)C3)c1
0.0625 (≈ 0.134 µM) | 0.125 (≈ 0.269 µM) | 0.125 (≈ 0.269 µM) | 0.125 (≈ 0.269 µM) | 0.125 (≈ 0.269 µM) | 32 (≈ 68.7 µM) | Cc1ccc(-c2nc3n(n2)CCN([C@H](C)[C@](O)(Cn2cncn2)c2ccc(F)cc2F)C3)cc1
0.0625 (≈ 0.13 µM) | 0.125 (≈ 0.26 µM) | 0.25 (≈ 0.519 µM) | 0.125 (≈ 0.26 µM) | 0.125 (≈ 0.26 µM) | 32 (≈ 66.5 µM) | COc1ccc(-c2nc3n(n2)CCN([C@H](C)[C@](O)(Cn2cncn2)c2ccc(F)cc2F)C3)cc1
0.0625 (≈ 0.13 µM) | 0.125 (≈ 0.26 µM) | 0.25 (≈ 0.519 µM) | 0.25 (≈ 0.519 µM) | 0.125 (≈ 0.26 µM) | 32 (≈ 66.5 µM) | COc1cccc(-c2nc3n(n2)CCN([C@H](C)[C@](O)(Cn2cncn2)c2ccc(F)cc2F)C3)c1
